MC4R ag barr – activates human MC4R beta-arrestin recruitment. P32245. U2OS MC4R beta-arrestin complementation, luminescence; percent of melanotan II response, DMSO zero. activation, % at 8.9 µM. hit rate 0.98% among 360,000;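 active = activation above a per-plate cutoff, the mean activation of sample wells on that plate plus 3 SD, cut at about 8% in these data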
TbMetRS inhib – blocks T. brucei methionyl-tRNA synthetase activity; purified T. brucei MetRS, ATP depletion, Kinase-Glo luminescence; inhibition, % at 11.9 µM; hit rate 0.4% among 360,000; AID 624268;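 active = inhibition above a per-plate cutoff of the control wells' mean inhibition plus 3 SD, cut at about 5.5% in these data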;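 also: 0% = DMSO wells median and 100% = median of wells with control inhibitor compound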
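Material: T. brucei methionyl-tRNA synthetase, purified; reagent: substrates ATP, L-methionine and bulk Escherichia coli tRNA; dosing: 11.9 µM single point; timing: 15 min plus 2 h at 25 °C; detection: luminescence of leftover ATP; evaluation: % inhibition; control set: DMSO-only wells as low control; replicates: singlicate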
MC4R antagonist – antagonists of human melanocortin 4 receptor (MC4R); P32245; MC4R-expressing cells, MTII-stimulated cAMP, LANCE TR-FRET; inhibition, % at 6.5 µM; hit rate 0.48% among 360,000; AID 540295;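 active = inhibition above its plate's cutoff, the mean of tested wells on that plate plus 3 SD, cut at about 29% in these data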;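 also: 0% = Melanotan II alone and 100% = Melanotan II plus saturating MCL0020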
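System: U2OS-MC4R stable cell line; Technique: Eu-cAMP/anti-cAMP TR-FRET, emission 671 nm; Repeats: single well per compound; Also added: Melanotan II; Dosing: one concentration, 6.5 µM nominal; Schedule: 30-min compound, 1-h challenge, 1-h detection, room temperature.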
Granule exo inh – lytic granule exocytosis inhibition. TALL-104 LAMP-1 surface exposure, flow cytometry; cells stimulated with thapsigargin and PMA. inhibition, % at 10 µM. hit rate 0.66% among 360,000;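 active = inhibition above about 55%, limit read from the data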
ABCB6 inh MLPCN – blocks the human ABCB6 transporter; Q9NP58; K562-ABCB6 porphyrin accumulation, flow cytometry, 1 h; active compounds read low; fluorescence ratio to DMSO, % at 10 µM; hit rate 0.19% among 360,000; AID 602162;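 active = fluorescence ratio to DMSO below 75%, the collection mean minus 3 SD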;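 also: signal is porphyrin accumulated inside mitochondria; 100% equals median channel fluorescence of DMSO control wells; lower ratio means ABCB6 inhibition with less porphyrin fluorescence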
Target sequence (Q9NP58 whole entry, looked up): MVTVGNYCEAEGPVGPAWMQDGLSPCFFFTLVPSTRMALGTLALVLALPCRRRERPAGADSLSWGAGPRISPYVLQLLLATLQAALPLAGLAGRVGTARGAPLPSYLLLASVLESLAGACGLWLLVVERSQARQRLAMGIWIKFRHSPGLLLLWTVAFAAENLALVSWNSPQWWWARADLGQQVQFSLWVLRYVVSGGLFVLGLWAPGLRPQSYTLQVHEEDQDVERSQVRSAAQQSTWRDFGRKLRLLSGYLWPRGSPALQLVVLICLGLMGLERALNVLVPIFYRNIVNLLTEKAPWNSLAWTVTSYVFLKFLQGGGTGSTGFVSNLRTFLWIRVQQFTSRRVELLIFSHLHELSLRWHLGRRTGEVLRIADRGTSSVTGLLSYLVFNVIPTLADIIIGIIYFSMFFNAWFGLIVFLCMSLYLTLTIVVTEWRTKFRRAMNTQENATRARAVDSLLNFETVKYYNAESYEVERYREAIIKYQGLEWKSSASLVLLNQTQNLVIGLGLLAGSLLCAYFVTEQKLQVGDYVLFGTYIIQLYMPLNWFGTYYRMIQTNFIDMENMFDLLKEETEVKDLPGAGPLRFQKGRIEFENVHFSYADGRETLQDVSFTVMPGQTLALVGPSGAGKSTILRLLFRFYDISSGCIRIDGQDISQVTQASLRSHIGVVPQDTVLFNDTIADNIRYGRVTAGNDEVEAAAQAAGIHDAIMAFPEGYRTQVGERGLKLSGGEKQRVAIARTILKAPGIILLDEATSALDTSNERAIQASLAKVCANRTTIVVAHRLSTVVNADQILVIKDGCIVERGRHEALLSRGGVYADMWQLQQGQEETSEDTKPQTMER
iPSC survival up – enhancers of human iPSC single-cell survival; hiPSC single-cell survival, ATPlite luminescence; 100% = ROCK inhibitor wells, 0% = DMSO; AID 602274; survival enhancement, % at 20 µM; hit rate 0.044% among 360,000; in the data active = survival enhancement above about 18%;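 also: cells exposed to compounds for 16 hours before the ATP read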
The depositor's hits bear a star; ? = inconclusive. Sampled rows, rich in hits. Any-hit rate of the full collection: about 2.6%.

SMILES	MC4R ag barr	TbMetRS inhib	MC4R antagonist	Granule exo inh	ABCB6 inh MLPCN	iPSC survival up
COc1ccc(S(=O)(=O)N(C)C[C@H]2Oc3ccc(NC(=O)Nc4ccc5c(c4)OCO5)cc3C(=O)N([C@H](C)CO)C[C@@H]2C)cc1	-0.7	-0.2	4.6	-3.2	95.0	-4.7
Cc1ccnc(NC(=O)Nc2ccc3c(c2)N(C)C(=O)CS3)c1	9.1*	0.2	5.3	-1.0	101.0	0.7
CCOc1ccc(C2NC(=O)C(C#N)=C(S)N2c2cccc(C)c2)cc1OC (stereo unspecified)	-4.3	-0.1	23.0	69.3*	100.0	3.6
O=C(Nc1ccccc1)c1ccc(-c2ccccc2Cl)o1	8.5*	-0.4	3.1	7.2	110.0	-1.8
N#C/C(=C/c1ccc(N2CCCCCC2)o1)c1ccc(Cl)cc1	1.5	-0.7	19.2	83.7*	203.0	-5.0
CCOc1ccc(/C=C/C2=Cc3c(sc(NC(=O)CSc4n[nH]c(N)n4)c3C#N)C(C)(C)C2)cc1	-1.1	0.0	-21.6	77.6*	180.0	0.5
O=C(/C=C/c1cc[n+](CC(=O)c2ccc3cccc4c3c2CC4)cc1)c1ccc2cccc3c2c1CC3	0.9	1.6	18.1	70.5*	108.0	-1.0
COc1cccc(-c2cc(NC=O)c3ncc(-c4ccc(C(C)=O)cc4)n3c2)c1	8.4*	0.3	2.0	?	97.0	-2.0
CCCC(=O)Nc1nn(C)c2nc3c(C)cccc3cc12	-2.6	-0.2	-1.0	-1.2	89.0	-0.9
Cc1ccc(S(=O)(=O)N2CCCCC2)cc1C(=O)N(CCc1ccccc1)Cc1ccccc1	-4.8	-0.4	2.4	1.7	95.0	-0.5
Clc1ccc(CNCc2cccs2)cc1Cl	-0.5	-0.6	-0.9	-4.1	102.0	0.8
CC1=C(C(=O)OC2CCCCC2)C(c2ccccc2Br)NC(=O)N1 (stereo unspecified)	8.2*	0.0	7.9	-0.9	106.0	-0.2
N#Cc1ccc(CSc2nnc(-c3c[nH]c4ccccc34)n2-c2ccccc2)cc1	3.7	3.9	3.7	96.0*	105.0	0.3
CC(C)(C)C1CCc2onc(C(=O)Nc3ccc(F)cc3F)c2C1 (stereo unspecified)	8.3*	-0.8	2.0	2.3	99.0	4.9
CCCc1cnc(NCCNCC(O)COc2ccc(Cl)c(Cl)c2)nc1 (stereo unspecified)	8.4*	-0.2	6.6	46.6	92.0	-0.4
CC(=O)C1CCC2C3CC=C4CC(SC(=N)N)CCC4(C)C3CCC12C (stereo unspecified)	15.2*	-0.3	7.2	8.3	90.0	1.3
COc1cc(C(=O)Nc2nc(-c3cc(C)ccc3C)c(C)s2)ccc1OCC(=O)Nc1ccc(F)cc1	-1.8	-0.3	6.8	-0.6	90.0	0.9
CCOC(=O)c1sc(NC(=O)CC)nc1C	-1.0	-0.3	2.0	2.3	107.0	0.7
COc1ccc2c(c1OC)C(=O)OC2Nc1nc(-c2cc3ccccc3oc2=O)cs1 (stereo unspecified)	-1.8	-0.8	-14.4	79.1*	104.0	-2.2
COc1ccc2oc(C(=O)OCC(=O)Nc3ccc(NC(C)=O)cc3)c(C)c2c1	4.5	-0.3	0.8	-2.0	97.0	1.0
C[C@@H]1[C@@H](Sc2ccccc2)CC(=O)O[C@@H]1c1ccc(-c2ccccc2)cc1	-1.4	-0.7	11.2	-0.9	97.0	-3.1
CC1CCN(S(=O)(=O)c2cccc(C(=O)N3CCN(c4ccc(F)cc4)CC3)c2)CC1	-2.9	-0.2	5.8	1.0	97.0	-0.4
CCCCNC(=O)CSc1nc2ccccc2n1S(=O)(=O)c1ccc(Br)cc1	-2.1	1.2	0.6	1.2	100.0	1.0
CCOC(=O)C1=NOC2COC3(CCN(c4ncccn4)CC3)OCC12 (stereo unspecified)	-1.4	-0.6	-7.2	2.4	101.0	-0.8
O=C1c2cccc3c([N+](=O)[O-])ccc(c23)C(=O)N1c1nccs1	-5.6	-0.2	-59.6	84.8*	187.0	-5.5
O=C(NCCC(=O)N1CCC2(CC1)NCCc1[nH]cnc12)c1ccc(Br)cc1	-0.9	-0.1	18.0	-4.6	100.0	0.2
CCOC(=O)CSc1nc2ccccc2c(=O)n1-c1ccc(C(=O)NCCOC)cc1	3.3	-1.1	-0.2	-0.5	95.0	-0.4
Cc1nn(C(=O)c2cccnc2)c(C)c1Sc1ccc(Br)cc1	-0.6	0.1	13.4	58.7*	100.0	1.1
